Results reported in publication PMC9574854 (Journal of Medicinal Chemistry, 2022).

Assays:
[1] = test system: 468 human kinases; assay: DiscoverX KINOMEscan panel, selectivity score; assay type: binding; conditions: for no. of kinase hits: 1 μM, 468 human kinases, PoC ≤10% (>90% inhibition); for reduction in selectivity: S10 (1 μM) compared to IKK16
[2] = target: T1, PfPK6 (Plasmodium falciparum, UniProt Q8IDW1); assay: KinaseSeeker split luciferase assay on PfPK6; assay type: biochemical; conditions: for remaining activity at 1 µM: read-out: PfPK6 PoC@1 μM; for selectivity (preference) for PfPK6 over PfGSK3: ratio of IC50 values; for LE PfPK6 (ligand efficiency): PfPK6 pIC50/number of heavy atoms in the molecule; for activity on PfPK6, in words: screen at 1 μM
T1 sequence (Q8IDW1 1-305): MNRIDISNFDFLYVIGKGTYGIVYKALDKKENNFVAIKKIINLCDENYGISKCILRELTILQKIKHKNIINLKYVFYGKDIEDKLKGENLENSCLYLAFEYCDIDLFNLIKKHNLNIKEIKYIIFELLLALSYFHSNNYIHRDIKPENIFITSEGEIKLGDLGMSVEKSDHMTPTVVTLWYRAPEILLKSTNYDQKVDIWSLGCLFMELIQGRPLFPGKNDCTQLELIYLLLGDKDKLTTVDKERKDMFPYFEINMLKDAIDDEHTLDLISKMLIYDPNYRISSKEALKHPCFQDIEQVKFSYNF

[3] = test system: HepG2 cells; assay: HepG2 CellTiter-Glo cytotoxicity assay; assay type: cell-based, human; conditions: HepG2, 2 μM
Procedure, shortened: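 HepG2 cells were grown in DMEM with 10% FBS, 1% NEAA and 1% L-glutamine, without antibiotics. They were seeded at 4000 cells/well and left overnight at 37 °C, 5% CO₂. Test compound was added at 200 nM or 2 μM, in quadruplicate, with DMSO held constant, for 48 h. Viability was read by CellTiter-Glo 2 luminescence. % viability is the average of two experiments.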

[4] = target: T2, PfGSK3 (Plasmodium falciparum, UniProt O77344); assay: KinaseSeeker split luciferase assay on PfGSK3; assay type: biochemical; conditions: for fold increase in potency on PfGSK3: compared to IKK16; for activity on PfGSK3, in words: screen at 1 μM
T2 sequence (O77344 1-440): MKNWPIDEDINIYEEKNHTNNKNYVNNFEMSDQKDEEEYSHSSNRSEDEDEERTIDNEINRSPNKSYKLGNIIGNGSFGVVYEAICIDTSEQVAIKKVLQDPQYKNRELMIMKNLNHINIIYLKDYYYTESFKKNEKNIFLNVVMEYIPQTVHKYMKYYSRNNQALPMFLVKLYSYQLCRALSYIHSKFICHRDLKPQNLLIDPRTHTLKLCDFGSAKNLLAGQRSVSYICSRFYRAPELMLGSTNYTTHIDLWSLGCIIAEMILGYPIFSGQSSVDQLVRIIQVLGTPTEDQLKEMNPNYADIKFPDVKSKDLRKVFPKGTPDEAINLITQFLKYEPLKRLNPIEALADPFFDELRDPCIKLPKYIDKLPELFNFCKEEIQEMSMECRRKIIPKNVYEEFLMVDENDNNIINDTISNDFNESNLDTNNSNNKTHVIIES
Procedure, shortened: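 Split-luciferase binding assay: lysate with Cfluc-PfGSK3 fusion plus Fos-Nfluc, incubated 2 h with test compound in DMSO (or DMSO control) and a kinase-specific probe. Luminescence was read immediately after luciferin reagent. % inhibition = (control − sample)/control × 100. Compounds were first counter-screened against split luciferase, then screened at 1 μM.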

[5] = in words; cited from earlier work
[6] = rats, in words; cited from earlier work
[7] = test system: Pf3D7; conditions: read-out: Pf3D7 blood stage EC50; blood stage proliferation; cited from earlier work
[8] = test system: PfCDPK1; conditions: read-out: PfCDPK1 IC50; cited from earlier work

## O=C(c1ccc(Nc2ncc(Cl)c(-c3ccc(Cl)s3)n2)cc1)N1CCC(N2CCCC2)CC1 [Compound 23d, (4-((5-Chloro-4-(5-chlorothiophen-2-yl)pyrimidin-2-yl)amino)phenyl)(4-(pyrrolidin-1-yl)piperidin-1-yl)methanone]
[1]
  no. of kinase hits: 103

## O=C(c1ccc(Nc2nccc(-c3cc4ccccc4s3)n2)cc1)N1CCC(N2CCCCC2)CC1 [Compound 9b, [1,4′-Bipiperidin]-1′-yl(4-((4-(benzo[b]thiophen-2-yl)pyrimidin-2-yl)amino)phenyl)methanone]
[2]; compared to IKK16
  fold increase in potency on PfPK6: ~4 fold

## O=C(NCCCN1CCOCC1)c1ccc(Nc2nccc(-c3cc4ccccc4s3)n2)cc1 [Compound 9g, 4-((4-(Benzo[b]thiophen-2-yl)pyrimidin-2-yl)amino)-N-(3-morpholinopropyl)benzamide]
[1]
  no. of kinase hits: 32

## Clc1cccc(Nc2nccc(-c3cc4ccccc4s3)n2)c1 [Compound 4c, 4-(Benzo[b]thiophen-2-yl)-N-(3-chlorophenyl)pyrimidin-2-amine]
[2]
  remaining activity at 1 µM: 100%

## Cc1cnc(Nc2ccc(C(=O)N3CCC(N4CCCC4)CC3)cc2)nc1-c1cc2ccccc2s1 [Compound 18n, (4-((4-(Benzo[b]thiophen-2-yl)-5-methylpyrimidin-2-yl)amino)phenyl)(4-(pyrrolidin-1-yl)piperidin-1-yl)methanone]
[3]
  more cytotoxicity than IKK16: ~40%
[1]
  no. of kinase hits: 100
  reduction in selectivity: ~2 fold
[2]; compared to IKK16
  fold increase in potency on PfPK6: 9 fold
[2]
  selectivity (preference) for PfPK6 over PfGSK3: ~16 fold

## O=C(c1ccc(Nc2nccc(-c3ccc(Cl)s3)n2)cc1)N1CCC(N2CCCC2)CC1 [Compound 18j, (4-((4-(5-Chlorothiophen-2-yl)pyrimidin-2-yl)amino)phenyl)(4-(pyrrolidin-1-yl)piperidin-1-yl)methanone]
[2]
  LE PfPK6 (ligand efficiency): 0.30

## O=C(NC1CC1)c1ccc(Nc2nccc(-c3cc4ccccc4s3)n2)cc1 [Compound 9j, 4-((4-(Benzo[b]thiophen-2-yl)pyrimidin-2-yl)amino)-N-cyclopropylbenzamide]
[4]
  fold increase in potency on PfGSK3: roughly 2 fold

## O=C(c1ccc(Nc2nccc(-c3cc4ccccc4s3)n2)cc1)N1CCC(N2CCCC2)CC1 [IKK16, reference compound]
[5]
  toxicity in a resazurin-based cell viability assay: low toxicity
[1]
  no. of kinase hits: 41
[2]
  LE PfPK6 (ligand efficiency): 0.26
[6]
  oral bioavailability: orally bioavailable

## CN1CCN(CCCNC(=O)c2ccc(Nc3nccc(-c4cc5ccccc5s4)n3)cc2)CC1 [Compound 9f, 4-((4-(Benzo[b]thiophen-2-yl)pyrimidin-2-yl)amino)-N-(3-(4-methylpiperazin-1-yl)propyl)benzamide]
[4]
  fold increase in potency on PfGSK3: 2 fold
[2]; compared to IKK16
  fold increase in potency on PfPK6: ~3 fold

## Clc1ccccc1Nc1nccc(-c2cc3ccccc3s2)n1 [Compound 4d, 4-(Benzo[b]thiophen-2-yl)-N-(2-chlorophenyl)pyrimidin-2-amine]
[2]
  remaining activity at 1 µM: 100%

## O=C(c1ccc(Nc2nccc(-c3ccc(COCC(F)(F)F)s3)n2)cc1)N1CCC(N2CCCC2)CC1 [Compound 18m, (4-(Pyrrolidin-1-yl)piperidin-1-yl)(4-((4-(5-((2,2,2-trifluoroethoxy)methyl)thiophen-2-yl)pyrimidin-2-yl)amino)phenyl)methanone]
[2]; compared to its alcohol counterpart (18l)
  fold increase in potency on PfPK6: ~2 fold

## O=C(c1ccc(Nc2ncc(Cl)c(-c3cc4ccccc4s3)n2)cc1)N1CCC(N2CCCC2)CC1 [Compound 18r, (4-((4-(Benzo[b]thiophen-2-yl)-5-chloropyrimidin-2-yl)amino)phenyl)(4-(pyrrolidin-1-yl)piperidin-1-yl)methanone]
[1]
  no. of kinase hits: 88
  reduction in selectivity: ~2 fold
[2]; compared to IKK16
  fold increase in potency on PfPK6: 20 fold
[2]
  selectivity (preference) for PfPK6 over PfGSK3: 9 fold

## Cc1cn2c(-c3ccnc(NCC4CC4)n3)c(-c3ccc(F)c(NS(C)(=O)=O)c3)nc2cc1CN(C)C [ML10]
[7]
  EC50: 2.1 nM

## O=C(O)c1ccc(Nc2nccc(-c3cc4ccccc4s3)n2)cc1 [Compound 6, 4-((4-(Benzo[b]thiophen-2-yl)pyrimidin-2-yl)amino)benzoic acid]
[2]
  remaining activity at 1 µM: 100%

## O=C(c1ccc(Nc2nccc(-c3ccco3)n2)cc1)N1CCC(N2CCCC2)CC1 [Compound 18e, (4-((4-(Furan-2-yl)pyrimidin-2-yl)amino)phenyl)(4-(pyrrolidin-1-yl)piperidin-1-yl)methanone]
[4]
  activity on PfGSK3, in words: inactive
[2]; compared to thiophene 18c
  fold decrease in potency on PfPK6: more than 3 fold

## Cn1cc(NC(=O)c2ccc(Nc3nccc(-c4cc5ccccc5s4)n3)cc2)cn1 [Compound 9k, 4-((4-(Benzo[b]thiophen-2-yl)pyrimidin-2-yl)amino)-N-(1-methyl-1H-pyrazol-4-yl)benzamide]
[4]
  activity on PfGSK3, in words: no activity
[2]
  activity on PfPK6, in words: no activity

## COc1ccccc1Nc1nccc(-c2cc3ccccc3s2)n1 [Compound 4g, 4-(Benzo[b]thiophen-2-yl)-N-(2-methoxyphenyl)pyrimidin-2-amine]
[2]
  remaining activity at 1 µM: 100%

## O=C(c1ccc(Nc2nccc(-c3ccc(-c4ccccc4)s3)n2)cc1)N1CCC(N2CCCC2)CC1 [Compound 18k, (4-((4-(5-Phenylthiophen-2-yl)pyrimidin-2-yl)amino)phenyl)(4-(pyrrolidin-1-yl)piperidin-1-yl)methanone]
[4]
  activity on PfGSK3, in words: inactive

## c1ccc(CNc2nccc(-c3cc4ccccc4s3)n2)cc1 [Compound 4h, 4-(Benzo[b]thiophen-2-yl)-N-benzylpyrimidin-2-amine]
[4]
  activity on PfGSK3, in words: inactive
[2]
  remaining activity at 1 µM: 100%
  activity on PfPK6, in words: inactive

## c1ccc(Nc2nccc(-c3cc4ccccc4s3)n2)cc1 [Compound 4a, 4-(Benzo[b]thiophen-2-yl)-N-phenylpyrimidin-2-amine]
[4]
  activity on PfGSK3, in words: failed to inhibit
[2]
  remaining activity at 1 µM: 100%
  activity on PfPK6, in words: failed to inhibit

## Cc1ccc(-c2nc(Nc3ccc(C(=O)N4CCC(N5CCCC5)CC4)cc3)ncc2C)s1 [Compound 23a, (4-((5-Methyl-4-(5-methylthiophen-2-yl)pyrimidin-2-yl)amino)phenyl)(4-(pyrrolidin-1-yl)piperidin-1-yl)methanone]
[4]
  activity on PfGSK3, in words: did not reach our threshold

## O=C(c1ccc(Nc2nccc(-c3cccs3)n2)cc1)N1CCC(N2CCCC2)CC1 [Compound 18c, (4-(Pyrrolidin-1-yl)piperidin-1-yl)(4-((4-(thiophen-2-yl)pyrimidin-2-yl)amino)phenyl)methanone]
[4]
  activity on PfGSK3, in words: inactivity

## O=C(NCCCN1CCOCC1)c1ccc(Nc2ncc(Cl)c(-c3ccc(Cl)s3)n2)cc1 [Compound 23e, 4-((5-Chloro-4-(5-chlorothiophen-2-yl)pyrimidin-2-yl)amino)-N-(3-morpholinopropyl)benzamide]
[4]
  IC50: < 100 nM
[1]
  no. of kinase hits: 64
[1]; compared to 23d, from 103 to 64 kinase hits
  reduction of promiscuity (kinase hits): ~40%

## Cc1cnc(Nc2ccc(C(=O)NCCCN3CCOCC3)cc2)nc1-c1ccc(Cl)s1 [Compound 23g, 4-((4-(5-Chlorothiophen-2-yl)-5-methylpyrimidin-2-yl)amino)-N-(3-morpholinopropyl)benzamide]
[4]
  activity on PfGSK3, in words: did not show significant activity

## COc1cccc(Nc2nccc(-c3cc4ccccc4s3)n2)c1 [Compound 4f, 4-(Benzo[b]thiophen-2-yl)-N-(3-methoxyphenyl)pyrimidin-2-amine]
[2]
  remaining activity at 1 µM: 100%

## N[C@H]1CC[C@H](Nc2nc(Nc3ccc(C(=O)N4CCCCC4)cc3)c3ncn(-c4cccc(F)c4)c3n2)CC1 [Purfalcamine]
[8]
  IC50: 17 nM

## Cc1ccc(-c2nc(Nc3ccc(C(=O)NCCCN4CCOCC4)cc3)ncc2Cl)s1 [Compound 23f, 4-((5-Chloro-4-(5-methylthiophen-2-yl)pyrimidin-2-yl)amino)-N-(3-morpholinopropyl)benzamide]
[4]
  IC50: < 100 nM
